Results taken from the RNAGym collection of RNA variant scans (doi:10.1101/gad.245936.114).
This sample holds only a part of the variants without activity.

B1: tRNA (parent)
chain: CUCUCGGUAGCCAAGUUGGUUUAAGGCGCAAGACUUUAAUUUAUCACUACGAAAUCUUGAGAUCGGGCGUUCGACUCGCCCCCGGGAGAUUUUUUCCUCGAGCAA

Variants of: B1
Test: nonsense suppression (GFP-seq) (ratio to wild type); higher = more function; SUP4oc tRNA, yeast GFP reporter sort-seq
In short: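 Yeast were grown in raffinose/galactose medium with 80 mg/L adenine, each strain bearing a genome-integrated ochre-suppressor tRNA variant from a ~3% random-mutation library, a galactose-driven GFP ochre reporter, and RFP. After sorting into GFP/RFP bins, every bin was sequenced on an Illumina platform at phred ≥30. The GFPSEQ value, a measure of nonsense suppression, is the weighted bin median GFP/RFP relative to the unmutated parent tRNA, using each variant's estimated cell share per bin as the weight. Only variants with ≥100 reads and ≥30 cells were included.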

Variant	nonsense suppression
CUCUCGGUAGCCAAGUUGGUUUAAGGCGCAAGAGUUUAAUUUAUCACUACGAAAUCUUGAGAUUGGGCGUUCGACUCGCCCCCGGGAGAUUUUUUCCUCGAGCAA [C34G C64U]	≤ 0.026
CUCUCGGUAGCCAAGUUGGUUUAAGGCGCAAGAGUUUAAUUUAUCACUACGAAAUCUUGAGAUCGGGCGUUCGACUCGCCCCCGGUAGAUUUUUUCCUCGAGCAA [C34G G86U]	≤ 0.026
CUCUCGGUAGCCAAGUUGGUUUAAGGCGCAAGAAUUUAAUUUAUCACUACGAAACCUUGAGAUCGAGCGUUCGACUCGCCCCCGGGAGAUUUUUUCCUCGAGCAA [C34A U55C G66A]	≤ 0.026
CUCUCGGUAGCCAAGUUGGUUUAAGGCGCAAGUCUUUAAUUUAUCACUACGAAAUCUUGAGAUCGGGCGUACGACUCGCCCCCGGGAGAUUUUUUCCUCGAGCAA [A33U U71A]	≤ 0.026
CUCUCGGUAGCCAAGUUGGUUUAAGGCGCAAGUCUUUAAUUUAUCACUACGAAAUCUUGAGAUCGGGCGUUCGACUCGCCCCCGGGAGAUUUUUUCCUCGAGCAA [A33U]	0.0699
CUCUCGGUAGCCAAGUUGGUUUAAGGCGCAAGAAUUUAAUUUAUCACUACGAAAACUUGAGAUCGGGCGUUCGACUCGCACCCGGGAGAUUUUUUCCUCGAGCAA [C34A U55A C80A]	≤ 0.026
CUCUCGGUAGCCAAGUUGGUUUAAGGCGCAAGGCUUUAAUUUAUCACUACGAAAUCUUGAGAUCGGGCGUUCGACUCGCUCCCGGGAGAUUUUUUCCUCGAGCAA [A33G C80U]	0.0422
CUCUCGGUAGCCAAGUUGGUUUAAGGCGCAAGGCUUUAAUUUAUCACUACGAAAUCUUGAGAUCGGGCGUUCGACUCGCCCCCGGGACAUUUUUUCCUCGAGCAA [A33G G88C]	≤ 0.026
CUCUCGGUAGCCAAGUUGGUUUAAGGCGCAAGUCUUUAAUUUAUCACUACGAAAUCUUGAGAUCGGGCGUUCCACUCGCCCCCGGGAGAUUUUUUCCUCGAGCAA [A33U G73C]	≤ 0.026
CUCUCGGUAGCCAAGUUGGUUUAAGGCGCAAGAGUUUAAUUUAUCACUACGAAAUCUUGAGAUCGGGCGGUCGACUCGCCCCCGGGAGAUUUUUUCCUCGAGCAA [C34G U70G]	≤ 0.026
CUCUCGGUAGCCAAGUUGGUUUAAGGCGCAAGUCUUUAAUUUAUCACUACGAAAUCCUGAGGUCGGGCGUUCGACUCGCCCCCGGGAGAUUUUUUCCUCGAGCAA [A33U U57C A62G]	≤ 0.026
CUCUCGGUAGCCAAGUUGGUUUAAGGCGCAAGAGUUUAAUUUAUCACUACGAAAUCUUGAGAUCGGGCGUUAGACUCGCCCCCGGGAGAUUUUUUCCUCGAGCAA [C34G C72A]	≤ 0.026
CUCUCGGUAGCCAAGUUGGUUUAAGGCGCAAGAGUUUAAUUUAUCACUACGAAAUCUUGAGAUCGGGCGUUCGACUCGCCACCGGGAGAUUUUUUCCUCGAGCAA [C34G C81A]	≤ 0.026
CUCUCGGUAGCCAAGUUGGUUUAAGGCGCAAGAGUUUAAUUUAUCACUACGAAAUCUUGAGAUCGGGCGUUCGACUCCCCCCCGGGAGAUUUUUUCCUCGAGCAA [C34G G78C]	≤ 0.026
CUCUCGGUAGCCAAGUUGGUUUAAGGCGCAAGUCUUUAAUUUAUCACUACGAAACCUUGAGAACGGGCGCUCGACUCGCCCCCGGGAGAUUUUUUCCUCGAGCAA [A33U U55C U63A U70C]	≤ 0.026
CUCUCGGUAGCCAAGUUGGUUUAAGGCGCAAGUCUUUAAUUUAUCACUACGAAAUCUUGAGAUCGGGCGUUCGACUCGCCCCCGAGAGAUUUUUUCCUCGAGCAA [A33U G85A]	0.0389
CUCUCGGUAGCCAAGUUGGUUUAAGGCGCAAGGCUUUAAUUUAUCACUACGAAAUCUUGAGAACGGGCGUUCGACUCGCCCCCGGGAGAUUUUUUCCUCGAGCAA [A33G U63A]	0.031
CUCUCGGUAGCCAAGUUGGUUUAAGGCGCAAGGCUUUAAUUUAUCACUACGAAAUCUUGAGACCGGGCGUUCGACUCGCCCCCGGGAGAUUUUUUCCUCGAGCAA [A33G U63C]	0.11
CUCUCGGUAGCCAAGUUGGUUUAAGGCGCAAGGCUUUAAUUUAUCACUACGAAAUCUUGAGAUCGGGCGUUCGAUUCGCCCCCGGGAGAUUUUUUCCUCGAGCAA [A33G C75U]	0.275
CUCUCGGUAGCCAAGUUGGUUUAAGGCGCAAGGCUUUAAUUUAUCACUACGAAAUCUUGAGAUCGGGCGUUCGACUCGCCCCCGCGAGAUUUUUUCCUCGAGCAA [A33G G85C]	0.0351
CUCUCGGUAGCCAAGUUGGUUUAAGGCGCAAGAAUUUAAUUUAUCACUACGAAAUCUUGAGAUCCGGCGUUCGACUCGCCCCCGCGAGAUUUUUUCCUCGAGCAA [C34A G65C G85C]	≤ 0.026
CUCUCGGUAGCCAAGUUGGUUUAAGGCGCAAGAGUUUAAUUUAUCACUACGAAAUCUUGAAAUCGGGCGUUCGACUCGCCCCCGGGAGAUUUUUUCCUCGAGCAA [C34G G61A]	0.0334
CUCUCGGUAGCCAAGUUGGUUUAAGGCGCAAGAGUUUAAUUUAUCACUACGAAAUCUUGACAUCGGGCGUUCGACUCGCCCCCGGGAGAUUUUUUCCUCGAGCAA [C34G G61C]	≤ 0.026
CUCUCGGUAGCCAAGUUGGUUUAAGGCGCAAGAAUUUAAUUUAUCACUACGAAAUCUUGAGAUCGGGAGUUCGACUCGCCCCCGGGUGAUUUUUUCCUCGAGCAA [C34A C68A A87U]	≤ 0.026
CUCUCGGUAGCCAAGUUGGUUUAAGGCGCAAGGCUUUAAUUUAUCACUACGAAAUCUAGAGAUCGGGCGUUCGACUCGCCCCCGGGAGAUUUUUUCCUCGAGCAA [A33G U58A]	≤ 0.026
CUCUCGGUAGCCAAGUUGGUUUAAGGCGCAAGUCUUUAAUUUAUCACUACGAAAUCUUGAGAACGGGCGUUCGACUCGCCCCCGGGAGAUUUUUUCCUCGAGCAA [A33U U63A]	0.0268
CUCUCGGUAGCCAAGUUGGUUUAAGGCGCAAGGCUUUAAUUUAUCACUACGAAAUCUUGAGAUCGGGCGUUCGACUCGCCCCCUGGAGAUUUUUUCCUCGAGCAA [A33G G84U]	0.222
